According to ChEMBL document CHEMBL4431333, “Synthesis, Antibacterial, and Anticancer Evaluation of Novel Spiramycin-Like Conjugates Containing C(5) Triazole Arm” (J Med Chem, 2016):
Converted amounts (≈) assume the structure as drawn. The source made the active and inactive calls. No cut-off for these calls is given here.

Legend:
[1] = tested on: Staphylococcus epidermidis; assay: Antibacterial activity against Staphylococcus epidermidis ATCC 12228 after 18 hrs by serial microdilution method; format: functional
Bacillus spizizenii = assay: Antibacterial activity against Bacillus subtilis ATCC 6633 after 18 hrs by serial microdilution method; format: functional
Staphylococcus aureus [2] = assay: Antibacterial activity against methicillin-resistant Staphylococcus aureus isolate 1 after 18 hrs by serial microdilution method; format: functional
Summary of the method: (§1)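 Clinical MRSA isolates, confirmed by cefoxitin 30 μg disc diffusion (EUCAST) and PCR for mecA. MIC by EUCAST broth microdilution in Mueller–Hinton II broth. Compounds dissolved in DMSO and diluted in broth, tested at 0.064–64 μg mL−1. Final inoculum approximately 5 × 10^5 CFU mL−1. Read after 18 h at 35 ± 2 °C.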

Micrococcus luteus = assay: Antibacterial activity against Micrococcus luteus ATCC 10240 after 18 hrs by serial microdilution method; format: functional
[3] = Solubility of compound in water; format: physicochemical
Streptococcus pneumoniae = assay: Antibacterial activity against Streptococcus pneumoniae ATCC 49619 after 18 hrs by serial microdilution method; format: functional
[4] = (§2) Selectivity index, ratio of IC50 for HDF to IC50 for human KB cells
Staphylococcus aureus [5] = assay: Antibacterial activity against methicillin-resistant Staphylococcus aureus isolate 2 after 18 hrs by serial microdilution method; format: functional; summary of the method: as §1
Homo sapiens [6] = organism: Homo sapiens; assay: (§3) Selectivity index, ratio of IC50 for HDF to IC50 for human HeLa cells
Homo sapiens [7] = organism: Homo sapiens; assay: (§4) Selectivity index, ratio of IC50 for HDF to IC50 for human HepG2 cells
[8] = tested on: Staphylococcus epidermidis; assay: Antibacterial activity against Staphylococcus epidermidis ATCC 49134 after 18 hrs by serial microdilution method; format: functional
Homo sapiens [9] = organism: Homo sapiens; assay: (§5) Selectivity index, ratio of IC50 for HDF to IC50 for human MCF7 cells
Homo sapiens [10] = organism: Homo sapiens; assay: as §2
[11] = as §3
MCF7 = assay: Cytotoxicity against human MCF7 cells assessed as reduction in cell survival after 72 hrs by sulforhodamine B assay; format: functional, cell-based
[12] = as §5
NHDF = assay: Cytotoxicity against HDF assessed as reduction in cell survival after 72 hrs by sulforhodamine B assay; format: cell-based, Homo sapiens
HeLa = assay: Cytotoxicity against human HeLa cells assessed as reduction in cell survival after 72 hrs by sulforhodamine B assay; format: functional, cell-based
[13] = as §4
[14] = Octanol-water partition coefficient, log P of compound after 1 hr by UV-visible spectrophotometric analysis; format: physicochemical
KB = assay: Cytotoxicity against human KB cells assessed as reduction in cell survival after 72 hrs by sulforhodamine B assay; format: functional, cell-based
HepG2 = assay: Cytotoxicity against human HepG2 cells assessed as reduction in cell survival after 72 hrs by sulforhodamine B assay; format: functional, cell-based

## CO/C1=C\CC(=O)O[C@H](C)C/C=C/C=C/[C@H](O[C@H]2CC[C@H](N(C)C)[C@@H](C)O2)[C@H](C)C[C@@H]2C[C@H](OCc3ccc(F)cc3)O[C@@H]12
[1]
  Activity: inactive
Bacillus spizizenii
  Activity: inactive
Staphylococcus aureus [2]
  Activity: inactive
Micrococcus luteus
  Activity: inactive
[3]; buffer
  solubility: Insoluble
Streptococcus pneumoniae
  Activity: inactive

## O=c1[nH]c(=O)n([C@H]2C[C@H](O)[C@@H](CO)O2)cc1F [FLOXURIDINE]
[4]
  Ratio IC50: 1.5

## SPIRAMYCIN [listing 1 of 2 here]
[1]
  MIC: 2.37 µM
Bacillus spizizenii
  MIC: 0.59 µM
Staphylococcus aureus [2]
  MIC: 9.49 µM
Staphylococcus aureus [5]
  MIC: 4.74 µM
Homo sapiens [6]
  Ratio IC50: 0.9
Micrococcus luteus
  MIC: 0.3 µM
Homo sapiens [7]
  Ratio IC50: 1.02
[8]
  MIC: 2.37 µM
Homo sapiens [9]
  Ratio IC50: 0.94
Homo sapiens [10]
  Ratio IC50: 0.9
Streptococcus pneumoniae
  MIC: 0.3 µM

## Nc1ccn([C@@H]2O[C@H](CO)[C@@H](O)[C@@H]2O)c(=O)n1 [CYTARABINE]
[4]
  Ratio IC50: 1.23

## C=CCO[C@H]1C[C@H]2C[C@@H](C)[C@@H](O[C@H]3CC[C@H](N(C)C)[C@@H](C)O3)/C=C/C=C/C[C@@H](C)OC(=O)C/C=C(\OC)[C@@H]2O1
[1]
  Activity: inactive
Bacillus spizizenii
  Activity: inactive
Staphylococcus aureus [2]
  Activity: inactive
Micrococcus luteus
  Activity: inactive
[3]; buffer
  solubility: Insoluble
Streptococcus pneumoniae
  Activity: inactive

## Cc1cn([C@H]2C[C@H](N=[N+]=[N-])[C@@H](CO)O2)c(=O)[nH]c1=O [ZIDOVUDINE]
[11]
  Ratio IC50: 1.34
MCF7; Homo sapiens, MCF7, 72 h
  IC50: 7.67 µM
[12]
  Ratio IC50: 1.88
[4]
  Ratio IC50: 1.48

## C#CCO[C@H]1C[C@H]2C[C@@H](C)[C@@H](O[C@H]3CC[C@H](N(C)C)[C@@H](C)O3)/C=C/C=C/C[C@@H](C)OC(=O)C/C=C(\OC)[C@@H]2O1
[1]
  Activity: inactive
Bacillus spizizenii
  Activity: inactive
Staphylococcus aureus [2]
  Activity: inactive
Staphylococcus aureus [5]
  Activity: inactive
Micrococcus luteus
  Activity: inactive
[8]
  Activity: inactive
[3]; buffer
  solubility: Insoluble
Streptococcus pneumoniae
  Activity: inactive

## CO/C1=C\CC(=O)O[C@H](C)C/C=C/C=C/[C@H](O[C@H]2CC[C@H](N(C)C)[C@@H](C)O2)[C@H](C)C[C@@H]2C[C@H](OCc3cn([C@H]4O[C@@H](CO)[C@H](O)[C@@H](O)[C@@H]4O)nn3)O[C@@H]12
[1]; ATCC 12228, 18 h
  MIC: 85.2 µM (≈ 64 µg/mL)
Bacillus spizizenii; ATCC 6633, 18 h
  MIC: 85.2 µM (≈ 64 µg/mL)
Staphylococcus aureus [2]; isolate 1, 18 h
  MIC: > 85.2 µM
Staphylococcus aureus [5]; isolate 2, 18 h
  MIC: > 85.2 µM
Micrococcus luteus; ATCC 10240, 18 h
  MIC: 85.2 µM (≈ 64 µg/mL)
[8]; ATCC 49134, 18 h
  MIC: 85.2 µM (≈ 64 µg/mL)
Streptococcus pneumoniae; ATCC 49619, 18 h
  MIC: 10.7 µM (≈ 8 µg/mL)

## CO/C1=C\CC(=O)O[C@H](C)C/C=C/C=C/[C@H](O[C@H]2CC[C@H](N(C)C)[C@@H](C)O2)[C@H](C)C[C@@H]2C[C@H](OCc3cn([C@H]4C[C@H](n5cc(C)c(=O)[nH]c5=O)O[C@@H]4CO)nn3)O[C@@H]12
[3]; buffer
  solubility: Insoluble

## O=c1[nH]cc(F)c(=O)[nH]1 [FLUOROURACIL]
NHDF; Homo sapiens, NHDF, 72 h
  IC50: 7.02 µM
[4]
  Ratio IC50: 1.45

## CO/C1=C\CC(=O)O[C@H](C)C/C=C/C=C/[C@H](O[C@H]2CC[C@H](N(C)C)[C@@H](C)O2)[C@H](C)C[C@@H]2C[C@H](OCc3cn(Cc4ccccc4)nn3)O[C@@H]12
[3]; buffer
  solubility: Insoluble

## CO/C1=C\CC(=O)O[C@H](C)C/C=C/C=C/[C@H](O[C@H]2CC[C@H](N(C)C)[C@@H](C)O2)[C@H](C)C[C@@H]2C[C@H](OCc3cn(CC4CCOCC4)nn3)O[C@@H]12
[1]
  Activity: inactive
Bacillus spizizenii
  Activity: inactive
Staphylococcus aureus [2]
  Activity: inactive
Staphylococcus aureus [5]
  Activity: inactive
Micrococcus luteus
  Activity: inactive
[8]
  Activity: inactive
[3]; buffer
  solubility: Insoluble
Streptococcus pneumoniae
  Activity: inactive

## COC1=C\[C@@H](CC=O)C[C@@H](C)[C@@H](O[C@H]2CC[C@H](N(C)C)[C@@H](C)O2)/C=C/C=C/C[C@@H](C)OC(=O)\C=C\1
NHDF; Homo sapiens, NHDF, 72 h
  IC50: 139 µM
[1]; ATCC 12228, 18 h
  MIC: 16.3 µM (≈ 8 µg/mL)
HeLa; Homo sapiens, HeLa, 72 h
  IC50: 127 µM
Bacillus spizizenii; ATCC 6633, 18 h
  MIC: 16.3 µM (≈ 8 µg/mL)
Staphylococcus aureus [2]; isolate 1, 18 h
  MIC: 32.7 µM (≈ 16 µg/mL)
Staphylococcus aureus [5]; isolate 2, 18 h
  MIC: 32.7 µM (≈ 16 µg/mL)
[11]
  Ratio IC50: 1.1
Micrococcus luteus; ATCC 10240, 18 h
  MIC: 8.17 µM (≈ 4 µg/mL)
MCF7; Homo sapiens, MCF7, 72 h
  IC50: 131 µM
[13]
  Ratio IC50: 1.03
[8]; ATCC 49134, 18 h
  MIC: 16.3 µM (≈ 8 µg/mL)
[3]; water, read-out: solubility
  solubility: 700 µg/mL (≈ 1430 µM)
[12]
  Ratio IC50: 1.07
[14]
  logP at 1 h: 0.74
[4]
  Ratio IC50: 1.05
KB; Homo sapiens, KB, 72 h
  IC50: 133 µM
Streptococcus pneumoniae; ATCC 49619, 18 h
  MIC: 4.08 µM (≈ 2 µg/mL)
HepG2; Homo sapiens, HepG2, 72 h
  IC50: 135 µM

## CO/C1=C\CC(=O)O[C@H](C)C/C=C/C=C/[C@H](O[C@H]2CC[C@H](N(C)C)[C@@H](C)O2)[C@H](C)C[C@@H]2C[C@H](OCc3cn(CC4CCCCC4)nn3)O[C@@H]12
[3]; buffer
  solubility: Insoluble

## CO/C1=C\CC(=O)O[C@H](C)C/C=C/C=C/[C@H](O[C@H]2CC[C@H](N(C)C)[C@@H](C)O2)[C@H](C)C[C@@H]2C[C@H](OCc3cn([C@H]4O[C@@H](CO)[C@@H](O)[C@@H](O)[C@@H]4O)nn3)O[C@@H]12
[1]; ATCC 12228, 18 h
  MIC: > 85.2 µM
Bacillus spizizenii; ATCC 6633, 18 h
  MIC: 85.2 µM (≈ 64 µg/mL)
Staphylococcus aureus [2]; isolate 1, 18 h
  MIC: > 85.2 µM
Staphylococcus aureus [5]; isolate 2, 18 h
  MIC: > 85.2 µM
Micrococcus luteus; ATCC 10240, 18 h
  MIC: 85.2 µM (≈ 64 µg/mL)
[8]; ATCC 49134, 18 h
  MIC: > 85.2 µM
Streptococcus pneumoniae; ATCC 49619, 18 h
  MIC: 10.7 µM (≈ 8 µg/mL)

## SPIRAMYCIN [listing 2 of 2 here]
NHDF; nhdf
  IC50: 31.1 µM
HeLa; hela
  IC50: 34.4 µM
MCF7; mcf7
  IC50: 33.1 µM
[3]; buffer
  solubility: 4500 µg/mL
[14]; 1 h
  logP: 0.58
KB; kb
  IC50: 31.3 µM
HepG2; hepg2
  IC50: 30.5 µM

## CO/C1=C\CC(=O)O[C@H](C)C/C=C/C=C/[C@H](O[C@H]2CC[C@H](N(C)C)[C@@H](C)O2)[C@H](C)C[C@@H]2C[C@H](OCc3cn(C4CCCCC4)nn3)O[C@@H]12
[3]; buffer
  solubility: Insoluble

## CO/C1=C\CC(=O)O[C@H](C)C/C=C/C=C/[C@H](O[C@H]2CC[C@H](N(C)C)[C@@H](C)O2)[C@H](C)C[C@@H]2C[C@H](OCc3cn(C4CCCCCC4)nn3)O[C@@H]12
[3]; buffer
  solubility: Insoluble
